Screening results: PubChem, Johns Hopkins Ion Channel Center
The list is not random: actives were taken first. Their share in the collection is about 2.3%.
TRPC6 inh: mouse TRPC6 channel inhibition; Q61143; HEK293-TRPC6, membrane potential dye, ACh-evoked depolarization; active compounds read low; B-score at 10 µM; 310,000 compounds, 1.1% hits; AID 2553;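 active = B-score under library mean minus 3 SD, initial fluorescence not abnormally high, positive integrated signal ratio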;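 note: B-score derived from integrated fluorescence ratio over the kinetic read; more negative B-score means stronger inhibition of depolarization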
Target sequence (Q61143 whole entry, looked up): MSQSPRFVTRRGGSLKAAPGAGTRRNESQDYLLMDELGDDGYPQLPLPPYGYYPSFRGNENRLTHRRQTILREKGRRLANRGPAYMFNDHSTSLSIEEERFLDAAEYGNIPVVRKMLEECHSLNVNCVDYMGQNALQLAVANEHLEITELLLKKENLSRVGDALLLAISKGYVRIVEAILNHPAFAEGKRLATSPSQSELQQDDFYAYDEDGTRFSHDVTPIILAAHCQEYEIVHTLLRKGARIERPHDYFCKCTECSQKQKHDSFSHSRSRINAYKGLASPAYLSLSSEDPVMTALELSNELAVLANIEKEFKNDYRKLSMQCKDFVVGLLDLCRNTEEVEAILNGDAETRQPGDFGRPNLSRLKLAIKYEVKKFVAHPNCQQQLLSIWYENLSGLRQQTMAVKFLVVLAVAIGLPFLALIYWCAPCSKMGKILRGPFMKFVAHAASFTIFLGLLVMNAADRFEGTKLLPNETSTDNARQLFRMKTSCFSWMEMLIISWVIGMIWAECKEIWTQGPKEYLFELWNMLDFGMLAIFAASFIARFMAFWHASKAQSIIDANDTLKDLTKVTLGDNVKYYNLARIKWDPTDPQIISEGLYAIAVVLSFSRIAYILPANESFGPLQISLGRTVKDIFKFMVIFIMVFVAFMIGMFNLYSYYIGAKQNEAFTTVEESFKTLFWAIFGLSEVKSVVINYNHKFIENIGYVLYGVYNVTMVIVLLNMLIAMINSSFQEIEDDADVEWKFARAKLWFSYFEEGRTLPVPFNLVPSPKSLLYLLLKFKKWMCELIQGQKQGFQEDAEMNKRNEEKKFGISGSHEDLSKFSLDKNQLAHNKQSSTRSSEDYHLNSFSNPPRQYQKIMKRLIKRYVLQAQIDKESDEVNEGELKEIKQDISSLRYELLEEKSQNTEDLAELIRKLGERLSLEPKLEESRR
TRPC4 agonist: activators of mouse TRPC4 channel; HEK293 TRPC4beta/mu-opioid, Fluo4 calcium fluorescence; active compounds read high; B-score at 10 µM; 310,000 compounds, 0.49% hits;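 active = B-score above 5 SD of library B-scores, and initial fluorescence ratio not above library mean plus 5 SD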;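 note: positive B-score marks a calcium rise read as TRPC4 activation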
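Technique: kinetic Fluo4 calcium fluorescence; Test system: TRPC4beta and mu-opioid receptor HEK293 stable cells; Measure: B-scored integrated calcium fluorescence ratio; Benchmarks: low control buffer alone, high control maximal DAMGO; Schedule: 45 min room-temperature Fluo4 loading, 110 s read.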
TRPC6 activator: activates the mouse TRPC6 cation channel; Q61143; HEK293-TRPC6 membrane potential dye fluorescence; active compounds read high; B-score at 10 µM; 310,000 compounds, 0.13% hits; AID 2550;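 active = B-score of the integrated fluorescence ratio above library mean plus 3 SD, and starting fluorescence ratio within library mean plus 5 SD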;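 note: higher score means more depolarization so channel activation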
TRPC4 PAM: allosterically enhances the mouse TRPC4 cation channel. 310,000 compounds, 0.42% hits. AID 2227. HEK293 TRPC4beta/mu-opioid, DAMGO EC20, Fluo-4 Ca2+ flux; active compounds read high. Q9QUQ5. B-score at 10 µM;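 active = B-score of calcium response area above 5 SD of library B-scores, with initial fluorescence ratio within 5 SD of library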;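 note: B-score of integrated fluorescence ratio over time as area under calcium response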
TRPC4 block: inhibitors of mouse TRPC4 channel | Q9QUQ5 | HEK293 TRPC4beta/mu-opioid, DAMGO-evoked Fluo4 calcium flux; active compounds read low | B-score at 10 µM | 300,000 compounds, 0.39% hits | AID 2247;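 active = B-score over 3 SD under the library average, no early fluorescence shift, positive overall ratio signal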
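Assay system: TRPC4beta/mu-opioid receptor HEK293 cell line; compound dosing: single concentration per test compound; detection: Fluo4 Ca2+ flux fluorescence; evaluation: per-well B score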
TRPC4 sel inh 2: second check of whether TRPC6 inhibitors also affect mouse TRPC4 | inhibition, % at 10 µM | HEK293 TRPC4/MOR, membrane potential dye fluorescence; channel activated by saturating DAMGO dose | shares compounds with TRPC6 inh | 920 compounds, 42% hits;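 active = compounds whose fluorescence signal differed from control wells by over 3 SD, either direction, in both duplicate plates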
TRPC4 spec: selectivity of TRPC6 inhibitors: effect on mouse TRPC4. shares compounds with TRPC6 inh. HEK293 TRPC4/mu-opioid, membrane potential fluorescence. activity change, negative = inhibition, % at 10 µM. 920 compounds, 61% hits. AID 2777;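 active = rise or fall in signal beyond 3 SD of buffer-only wells in both replicate plates, either sign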;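 note: integrated kinetic ratio of fluorescence range over baseline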
HEK293 MPD ctr 2-1: parental HEK293 nonspecific activity of TRPC6 inhibitors, second screen; shares compounds with TRPC6 inh; parental HEK293 membrane potential dye fluorescence; maximal acetylcholine challenge after compound addition; signal change vs control, % at 10 µM; 920 compounds, 31% hits; AID 2779;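 active = membrane potential signal moving either way by over 3 SD of the maximum-effect control, in both duplicate plates, meaning non-specific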
HEK293 MPD ctr-1: checks TRPC6 inhibitor effects in parental HEK293 cells; shares compounds with TRPC6 inh; parental HEK293 membrane potential dye fluorescence; membrane potential signal change, % at 10 µM; 920 compounds, 60% hits; AID 2780;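 active = membrane potential signal shifting up or down by more than 3 SD of buffer-only wells, on both duplicate plates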
HEK293 MPD ctr-2: checks TRPC6 modulator effects in parental HEK293 cells; shares compounds with TRPC6 inh; membrane potential dye fluorescence; membrane potential signal change, % at 10 µM; 2,400 compounds, 51% hits;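 active = membrane potential signal moves up or down beyond 5 SD from buffer-only wells, on both duplicate plates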
HEK293 MPD ctr 2-2: second check of TRPC6 modulator effects in parental HEK293 cells | AID 488926 | membrane potential dye fluorescence; after compound, maximal acetylcholine stimulation | shares compounds with TRPC6 inh | inhibition, % at 10 µM | 2,400 compounds, 14% hits;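 active = membrane potential signal drops by more than 5 SD from the mean control signal, in both duplicate plates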;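 note: plate controls were acetylcholine ECmax control wells for no effect and buffer only wells for full effect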
TRPC4/MOR mod: tests whether TRPC6 modulators also affect mouse TRPC4; shares compounds with TRPC6 inh; HEK293 TRPC4/mu-opioid, membrane potential fluorescence; 2,400 compounds, 69% hits; percent change from control (negative = decrease, positive = increase), % at 10 µM;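 active = membrane potential signal moved up or down beyond 5 SD of buffer control wells, in both duplicate plates, actives on both sides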;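 note: plate controls were assay buffer wells for no effect and DAMGO maximal-effect wells for full effect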
TRPC4/MOR inh 2: second selectivity test of TRPC6 modulators against mouse TRPC4; 2,400 compounds, 55% hits; inhibition, % at 10 µM; shares compounds with TRPC6 inh; HEK293 TRPC4/mu-opioid, membrane potential dye fluorescence; stimulated with maximal-effect DAMGO;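 active = drop in membrane potential signal beyond 5 SD of the control wells in both duplicate plates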;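 note: TRPC4 counter screen for TRPC6 hits run under conditions tuned for TRPC6 not TRPC4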
TRPC6 block conf: confirmation of mouse TRPC6 inhibitors. 3,300 compounds, 43% hits. shares compounds with TRPC6 inh. HEK293-TRPC6, membrane potential dye, ACh-evoked depolarization. inhibition, % at 10 µM;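 active = fluorescence ratio falls more than 5 SD below the full-stimulation control mean, in both duplicate runs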;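 note: integrated fluorescence ratio of peak minus minimum over baseline after agonist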
TRPC6 act confirm: confirmation of mouse TRPC6 activators; HEK293-TRPC6 membrane potential dye fluorescence, FDSS; 2,800 compounds, 11% hits; shares compounds with TRPC6 inh; activation, % at 10 µM;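 active = ratio signal rise beyond 5 SD above unstimulated control wells' mean, seen in both duplicate runs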;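 note: plate controls were buffer EC0 wells for no effect and acetylcholine ECmax response for full effect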
* hit, by the source's call; i = inactive; nt = not tested or not shown.

SMILES	TRPC6 inh	TRPC4 agonist	TRPC6 activator	TRPC4 PAM	TRPC4 block	TRPC6 block conf	TRPC6 act confirm	others
CC1=C(C(=O)NCc2ccccc2)C(c2ccccc2OCC(N)=O)NC(=O)N1 (stereo not drawn)	i	i	i	i	i	nt	nt
CC1CCCCN1CCCNc1ccc(C(CC(N)=O)NC(=O)Cc2ccc(Br)cc2)cc1[N+](=O)[O-] (stereo not drawn)	i	i	i	i	i	nt	nt
O=c1c2c3c(sc2n2cnnc2n1-c1ccccc1)N(Cc1ccccc1)CCC3	-6.98*	i	i	i	i	i	i	TRPC4 sel inh 2=i;TRPC4 spec=-19.9%*;HEK293 MPD ctr 2-1=i;HEK293 MPD ctr-1=-271.0%*
S=C(Nc1cc(Cl)cc(Cl)c1)N1CCN(c2ccccn2)CC1	i	i	i	i	i	nt	nt
CCC1CCCCN1CCCNC(=O)Cn1ncn2nc(-c3ccc(OC)cc3)cc2c1=O (stereo not drawn)	i	i	i	i	i	nt	nt
Cn1cccc1/C=C1\CC(C(C)(C)C)C/C(=C\c2cccn2C)C1=O (stereo not drawn)	i	i	30.4*	i	i	i	i	HEK293 MPD ctr-2=182.5%*;HEK293 MPD ctr 2-2=i;TRPC4/MOR mod=i;TRPC4/MOR inh 2=i
COc1ccc(-n2ncc3c(=O)n(CC(=O)NC(C)C)cnc32)cc1	i	i	i	i	i	nt	nt
Cc1cc(C)cc(NCc2cc3c(cc2[N+](=O)[O-])OCO3)c1	i	i	i	i	i	nt	nt
Cc1cc(/C=c2\sc3nc4ccccc4n3c2=O)c(C)n1-c1ccc(C(=O)O)cc1	i	i	i	i	i	nt	nt
COc1ccc(C(C(=O)NC2CCCC2)N(C(=O)c2csnn2)C2CC2)cc1 (stereo not drawn)	i	i	i	i	i	nt	nt
Cc1cc(=O)n2c3ccccc3n(CC(O)CN3CCCC3)c2c1C#N (stereo not drawn)	-7.97*	i	i	i	i	52.6%*	i	TRPC4 sel inh 2=68.5%*;TRPC4 spec=-19.1%*;HEK293 MPD ctr 2-1=i;HEK293 MPD ctr-1=-280.5%*
COc1ccccc1Nc1nc(N)nc(CSC(=S)N2CCCCC2)n1	-9.54*	i	11.5*	i	i	i	i	HEK293 MPD ctr-2=i;HEK293 MPD ctr 2-2=i;TRPC4/MOR mod=i;TRPC4/MOR inh 2=i
Cc1onc(-c2ccccc2)c1C(=O)N/N=C/c1ccc([N+](=O)[O-])s1	-8.16*	i	i	i	i	i	i	TRPC4 sel inh 2=i;TRPC4 spec=i;HEK293 MPD ctr 2-1=i;HEK293 MPD ctr-1=i
COc1cccc(OCC(O)CN2CCN(CCN3C(=O)c4cccc5cccc(c45)C3=O)CC2)c1 (stereo not drawn)	-5.77*	i	i	i	i	54.0%*	i	HEK293 MPD ctr-2=i;HEK293 MPD ctr 2-2=i;TRPC4/MOR mod=i;TRPC4/MOR inh 2=71.0%*
